Activity calls are given as the source filed them. The rule behind the calls is not given here.
System: Pseudomonas aeruginosa
Test: Inhibition of Pseudomonas aeruginosa IMPDH delta Bateman domain extracted form Escherichia coli BL21 (DE3)pDIA17 assessed as formation of NADH at 50 uM relative to control
Details: not given
How it was run: (§1)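 Bateman-domain-deleted IMPDH (E. coli or P. aeruginosa), His-tagged, made in E. coli BL21(DE3)/pDIA17. NADH formation at 340 nm, 30 °C, 0.2 mM IMP, 0.4 mM NAD⁺, 0.2 mM MgATP, 2 mM MgCl₂. Buffer: ec Tris-HCl 50 mM pH 9, KCl 100 mM; pa Tris-HCl 50 mM pH 8, KCl 100 mM. Compound 50 μM; % inhibition relative to uninhibited enzyme.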

SMILES	inhibition [%]
CC(C)(NC(=O)Nc1ccc(Cl)c([N+](=O)[O-])c1)c1cccc(-c2cc[nH]n2)c1	98

Molecular target: T1, Inosine-5'-monophosphate dehydrogenase (Pseudomonas aeruginosa (strain ATCC 15692 / DSM 22644 / CIP 104116 / JCM14847 / LMG 12228 / 1C / PRS 101 / PAO1)) (UniProt Q9HXM5)
T1 sequence (whole entry): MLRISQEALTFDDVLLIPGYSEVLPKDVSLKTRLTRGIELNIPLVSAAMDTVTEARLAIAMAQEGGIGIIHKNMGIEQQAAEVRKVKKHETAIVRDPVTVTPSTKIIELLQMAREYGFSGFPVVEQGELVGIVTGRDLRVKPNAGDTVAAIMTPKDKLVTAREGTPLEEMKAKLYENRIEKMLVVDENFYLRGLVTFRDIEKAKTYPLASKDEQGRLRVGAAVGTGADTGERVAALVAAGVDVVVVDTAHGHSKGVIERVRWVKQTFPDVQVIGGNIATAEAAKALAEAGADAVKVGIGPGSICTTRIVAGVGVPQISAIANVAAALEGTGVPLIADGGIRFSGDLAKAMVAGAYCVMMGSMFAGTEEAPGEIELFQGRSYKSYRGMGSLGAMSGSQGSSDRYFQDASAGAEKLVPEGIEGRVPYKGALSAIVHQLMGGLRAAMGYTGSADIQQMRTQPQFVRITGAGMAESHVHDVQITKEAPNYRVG
Test: Non-competitive inhibition of Pseudomonas aeruginosa IMPDH by Lineweaver-Burk plot analysis
Details: not given
How it was run: (§2)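 Steady-state kinetics of P. aeruginosa ΔBateman IMPDH: initial rates (NADH at 340 nm, 30 °C, Tris-HCl 50 mM pH 8, KCl 100 mM) measured across variable IMP at saturating 2 mM NAD⁺, without or with several inhibitor concentrations; data from at least three experiments fitted to Michaelis–Menten and shown as Lineweaver-Burk plots.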

SMILES	inhibition
CC(C)(NC(=O)Nc1ccc(Cl)c([N+](=O)[O-])c1)c1cccc(-c2cc[nH]n2)c1	Active

System: not listed separately
Test: Metabolic stability in mouse liver microsomes assessed as recovery in presence of NADPH measured after 120 mins
Assay type: ADME, Microsome
Details: read-out: Drug recovery

SMILES	remaining at 2 h [%]
CC(C)(NC(=O)Nc1ccc(Cl)c([N+](=O)[O-])c1)c1cccc(-c2cc[nH]n2)c1	> 95

Molecular target: T2, Inosine-5'-monophosphate dehydrogenase (Escherichia coli K-12) (UniProt P0ADG7)
T2 sequence (whole entry): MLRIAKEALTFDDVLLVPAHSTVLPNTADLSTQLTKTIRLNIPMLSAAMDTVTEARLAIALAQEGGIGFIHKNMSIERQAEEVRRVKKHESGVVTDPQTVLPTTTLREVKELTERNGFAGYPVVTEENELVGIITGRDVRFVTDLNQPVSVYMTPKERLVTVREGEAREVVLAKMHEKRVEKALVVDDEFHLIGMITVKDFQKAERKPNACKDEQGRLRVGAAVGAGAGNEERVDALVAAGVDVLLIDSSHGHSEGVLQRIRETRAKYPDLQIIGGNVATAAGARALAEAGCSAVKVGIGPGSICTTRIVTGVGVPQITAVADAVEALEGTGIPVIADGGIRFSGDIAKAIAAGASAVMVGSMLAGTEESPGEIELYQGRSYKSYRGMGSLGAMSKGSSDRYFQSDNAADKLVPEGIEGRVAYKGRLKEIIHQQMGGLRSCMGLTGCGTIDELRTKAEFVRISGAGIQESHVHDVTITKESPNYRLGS
Test: Inhibition of Escherichia coli IMPDH extracted form Escherichia coli BL21 (DE3)pDIA17 assessed as formation of NADH at 50 uM relative to control
Details: not given
How it was run: (§3)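 His-tagged wild-type IMPDH (E. coli, P. aeruginosa or S. aureus) made in E. coli BL21(DE3)/pDIA17, purified by metal-affinity then gel filtration. NADH formation followed at 340 nm, 30 °C, with 0.2 mM IMP, 0.4 mM NAD⁺, 0.2 mM MgATP, 2 mM MgCl₂. Buffers: pa Tris-HCl 50 mM pH 8; ec Tris-HCl 50 mM pH 8, KCl 50 mM; sa Na₂CO₃ 50 mM pH 9.2, KCl 20 mM. Compound at 50 μM; % inhibition vs compound-free activity.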

SMILES	inhibition [%]
CC(C)(NC(=O)Nc1ccc(Cl)c([N+](=O)[O-])c1)c1cccc(-c2cc[nH]n2)c1	92

System: not listed separately
Test: Inhibition of Pseudomonas aeruginosa IMPDH delta Bateman domain extracted form Escherichia coli BL21 (DE3)pDIA17 assessed as formation of NADH
Details: read-out: I50
How it was run: (§4)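 Bateman-domain-deleted IMPDH (E. coli or P. aeruginosa) from E. coli BL21(DE3)/pDIA17; NADH at 340 nm, 30 °C, 0.2 mM IMP, 0.4 mM NAD⁺, 0.2 mM MgATP, 2 mM MgCl₂; buffers as per variant (ec Tris-HCl pH 9/KCl 100 mM; pa Tris-HCl pH 8/KCl 100 mM). I50 by dose-response logistic fit, at least three experiments.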

SMILES	IC50 [nM]
CC(C)(NC(=O)Nc1ccc(Cl)c([N+](=O)[O-])c1)c1cccc(-c2cc[nH]n2)c1	160

System: Staphylococcus aureus
Test: Inhibition of Staphylococcus aureus IMPDH extracted form Escherichia coli BL21 (DE3)pDIA17 assessed as formation of NADH at 50 uM relative to control
Details: not given
How it was run: as §3

SMILES	inhibition [%]
CC(C)(NC(=O)Nc1ccc(Cl)c([N+](=O)[O-])c1)c1cccc(-c2cc[nH]n2)c1	94

System: not listed separately
Test: Inhibition of Escherichia coli IMPDH delta Bateman domain extracted form Escherichia coli BL21 (DE3)pDIA17 assessed as formation of NADH
Details: read-out: I50
How it was run: as §4

SMILES	IC50 [nM]
CC(C)(NC(=O)Nc1ccc(Cl)c([N+](=O)[O-])c1)c1cccc(-c2cc[nH]n2)c1	4950

Molecular target: T1, Inosine-5'-monophosphate dehydrogenase (Pseudomonas aeruginosa (strain ATCC 15692 / DSM 22644 / CIP 104116 / JCM14847 / LMG 12228 / 1C / PRS 101 / PAO1))
Test: Non-competitive inhibition of Pseudomonas aeruginosa IMPDH in presence of 2 mM NAD+ by Michaelis-Menten equation
Details: not given
How it was run: as §2

SMILES	inhibition
CC(C)(NC(=O)Nc1ccc(Cl)c([N+](=O)[O-])c1)c1cccc(-c2cc[nH]n2)c1	Active

System: not listed separately
Test: Metabolic stability in mouse liver microsomes assessed as recovery in absence of NADPH measured after 120 mins
Assay type: ADME, Microsome
Details: read-out: Drug recovery

SMILES	remaining at 2 h [%]
CC(C)(NC(=O)Nc1ccc(Cl)c([N+](=O)[O-])c1)c1cccc(-c2cc[nH]n2)c1	> 95

System: Escherichia coli
Test: Inhibition of Escherichia coli IMPDH delta Bateman domain extracted form Escherichia coli BL21 (DE3)pDIA17 assessed as formation of NADH at 50 uM relative to control
Details: not given
How it was run: as §1

SMILES	inhibition [%]
CC(C)(NC(=O)Nc1ccc(Cl)c([N+](=O)[O-])c1)c1cccc(-c2cc[nH]n2)c1	88

System: Caco-2
Test: Cytotoxicity against human Caco-2 cells assessed as cell viability at 1 uM measured after 72 hrs by Alamar blue assay
Assay type: toxicity, cell-based
Details: caco-2, 72 h
How it was run: (§5)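 Confluent Caco-2 monolayers (seeded 1.10⁵ cells/cm², 48 h growth; DMEM 25 mM glucose, 10 % FBS, NEAA, 37 °C, 5 % CO₂) exposed 72 h; vehicle 0.1 % DMSO, 0.2 % Triton X-100 as cytotoxic control. Rinsed with PBS, 5 % Alamar Blue in FBS-free medium 30 min at 37 °C; resorufin fluorescence (ex 530/em 570 nm) relative to DMSO. Mean ± SEM, three independent experiments.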

SMILES	Activity
CC(C)(NC(=O)Nc1ccc(Cl)c([N+](=O)[O-])c1)c1cccc(-c2cc[nH]n2)c1	Non-toxic

Molecular target: T1, Inosine-5'-monophosphate dehydrogenase (Pseudomonas aeruginosa (strain ATCC 15692 / DSM 22644 / CIP 104116 / JCM14847 / LMG 12228 / 1C / PRS 101 / PAO1))
Test: Inhibition of Pseudomonas aeruginosa IMPDH extracted form Escherichia coli BL21 (DE3)pDIA17 assessed as formation of NADH at 50 uM relative to control
Details: not given
How it was run: as §3

SMILES	inhibition [%]
CC(C)(NC(=O)Nc1ccc(Cl)c([N+](=O)[O-])c1)c1cccc(-c2cc[nH]n2)c1	99

System: Caco-2
Test: Cytotoxicity against human Caco-2 cells assessed as cell viability at 10 uM measured after 72 hrs by Alamar blue assay
Assay type: toxicity, cell-based
Details: caco-2, 72 h
How it was run: as §5

SMILES	Activity
CC(C)(NC(=O)Nc1ccc(Cl)c([N+](=O)[O-])c1)c1cccc(-c2cc[nH]n2)c1	Non-toxic

Molecular target: Inosine-5'-monophosphate dehydrogenase 2 (Homo sapiens) (UniProt P12268)
Sequence (P12268 2-514 limits assumed): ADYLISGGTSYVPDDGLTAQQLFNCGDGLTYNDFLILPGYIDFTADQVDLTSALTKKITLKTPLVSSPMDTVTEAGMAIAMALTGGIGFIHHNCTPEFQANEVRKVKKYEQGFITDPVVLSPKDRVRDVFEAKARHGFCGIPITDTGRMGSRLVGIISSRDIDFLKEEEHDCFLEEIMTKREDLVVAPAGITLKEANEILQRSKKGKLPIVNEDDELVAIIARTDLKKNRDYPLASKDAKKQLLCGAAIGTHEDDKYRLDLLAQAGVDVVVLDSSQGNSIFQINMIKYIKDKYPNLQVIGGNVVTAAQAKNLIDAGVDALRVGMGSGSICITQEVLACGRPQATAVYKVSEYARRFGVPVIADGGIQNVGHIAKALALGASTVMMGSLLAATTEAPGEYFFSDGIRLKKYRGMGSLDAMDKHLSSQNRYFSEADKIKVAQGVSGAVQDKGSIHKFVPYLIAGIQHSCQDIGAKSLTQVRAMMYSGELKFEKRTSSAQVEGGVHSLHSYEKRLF
Test: Inhibition of human IMPDH2 extracted form Escherichia coli BL21 (DE3)pDIA17 assessed as formation of NADH at 50 uM
Details: not given

SMILES	inhibition
CC(C)(NC(=O)Nc1ccc(Cl)c([N+](=O)[O-])c1)c1cccc(-c2cc[nH]n2)c1	inactive

System: Mycobacterium tuberculosis
Test: Inhibition of Mycobacterium tuberculosis TMP kinase using 0.05 dTMP and 0.5 mM MgATP by measuring NADH consumption at 20 uM by coupled spectrophotometric assay
Details: not given
How it was run: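 Recombinant M. tuberculosis TMP kinase; activity at 30 °C by NADH consumption at 340 nm in a pyruvate kinase/lactate dehydrogenase/nucleoside diphosphate kinase coupled assay (2 units each). Medium: 50 mM Tris-HCl pH 7.4, 50 mM KCl, 2 mM MgCl2, 0.2 mM NADH, 1 mM phosphoenolpyruvate. ATP held at 0.5 mM and dTMP at 0.05 mM; compound at 20 μM.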

SMILES	inhibition
CC(C)(NC(=O)Nc1ccc(Cl)c([N+](=O)[O-])c1)c1cccc(-c2cc[nH]n2)c1	inactive

System: Staphylococcus aureus
Test: Antibacterial activity against methicillin-resistant Staphylococcus aureus ATCC 43300 assessed as growth inhibition at 32 ug/ml relative to control
Assay type: functional
Details: not given

SMILES	inhibition at 32 µg/mL [%]
CC(C)(NC(=O)Nc1ccc(Cl)c([N+](=O)[O-])c1)c1cccc(-c2cc[nH]n2)c1	79.3

Molecular target: T3, Inosine-5'-monophosphate dehydrogenase (Pseudomonas aeruginosa (strain ATCC 15692 / DSM 22644 / CIP 104116 / JCM14847 / LMG 12228 / 1C / PRS 101 / PAO1), UniProt Q9HXM5)
T3 sequence (Q9HXM5 whole entry): T1 sequence (whole entry)
Test: Inhibition of Pseudomonas aeruginosa IMPDH extracted form Escherichia coli BL21 (DE3)pDIA17 assessed as formation of NADH
Details: read-out: I50

SMILES	IC50 [nM]
CC(C)(NC(=O)Nc1ccc(Cl)c([N+](=O)[O-])c1)c1cccc(-c2cc[nH]n2)c1	110
